# From ChEMBL document CHEMBL1144753, “Inhibitors of DNA polymerase beta: activity and mechanism” (Bioorg Med Chem, 2008)
# The source made the active and inactive calls. The rule behind the calls is not given here.
# Tests used:
# A549 [1] = test: Inhibition of bleomycin-induced unscheduled DNA synthesis in human A549 cells at 6 uM; format: functional, cell-based
# Procedure, shortened: (§1)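 A549 cells (~5×10^5) treated with 10 mM bleomycin for 30 min at 37 °C. DMSO, 10 mM hydroxyurea, 2 mM nicotinamide, 5 μCi [3H]thymidine and inhibitor then added, triplicate flasks per concentration. Incubated 3 h, stopped with ice-cold saline. Cells pelleted and treated with ice-cold 5% TCA for 30 min; incorporated radioactivity read by scintillation counting.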
# A549 [2] = test: Cytotoxicity against human A549 cells after 48 hrs by MTT assay; conditions: A549, 48 h
# A549 [3] = test: Effect on DNA polymerase beta expression in human A549 cells at 6 uM after 48 hrs by Western blot analysis; format: functional, cell-based
# Procedure, shortened: (§2)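 A549 cells grown in Ham's F12K with 10% fetal calf serum, exposed 48 h to compound. Whole-cell extracts prepared by freeze/thaw lysis, cleared at 15,000 × g. Extracts resolved on 15% SDS-PAGE, transferred to PVDF and probed with anti-human pol β antibody. Anti-β-actin served as loading control. HRP anti-goat IgG detection, followed by densitometric quantification.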
# A549 [4] = test: Inhibition of bleomycin-induced unscheduled DNA synthesis in human A549 cells at 25 uM; format: functional, cell-based; procedure, shortened: as §1
# A549 [5] = test: Effect on DNA polymerase beta expression in human A549 cells at 25 uM after 48 hrs by Western blot analysis; format: functional, cell-based
# Procedure, shortened: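 A549 cells grown at 37 °C, 5% CO2 in Kaighn's F12 with 10% fetal calf serum, exposed 48 h to inhibitor at 25 μM (final DMSO <0.05%). Whole-cell extracts made by freeze/thaw, then resolved on 15% SDS-PAGE and blotted to PVDF. Probed with anti-human pol β antibody, with anti-β-actin as loading control. HRP detection; bands scanned and quantified.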
# [6] = target: DNA polymerase beta (Rattus norvegicus) (UniProt P06766); test: Inhibition of lyase activity of DNA polymerase beta
# [7] = target: DNA polymerase beta (Rattus norvegicus) (UniProt P06766); test: Inhibition of polymerase activity of DNA polymerase beta
# A549 [8] = test: Inhibition of bleomycin-induced unscheduled DNA synthesis in human A549 cells at 3 uM; format: functional, cell-based
# Procedure, shortened: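 A549 cells (~5×10^5) treated with 10 mM bleomycin for 30 min at 37 °C. Then 10 mM hydroxyurea, 2 mM nicotinamide, 5 µCi [3H]thymidine and inhibitor added, incubated 3 h. Stopped with ice-cold saline. Cells collected and TCA-precipitated on ice 30 min for scintillation counting of incorporated label. Run in triplicate.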
# A549 [9] = test: Effect on DNA polymerase beta expression in human A549 cells at 3 uM after 48 hrs by Western blot analysis; format: functional, cell-based; procedure, shortened: as §2
Compound,Activity (A549 [1]),IC50 (A549 [2]),Activity (A549 [3]),Activity (A549 [4]),Activity (A549 [5]),IC50 [6],IC50 [7],Activity (A549 [8]),Activity (A549 [9])
O=c1ccc2ccc(Oc3cc4ccc(O)cc4oc3=O)cc2o1 [EDGEWORIN],Active,80.2 µM,inactive,,,,,,
CC1(C)CC[C@]2(C(=O)O)CC[C@]3(C)C(=CC[C@@H]4[C@@]5(C)CC[C@H](O)C(C)(C)[C@@H]5CC[C@]43C)[C@@H]2C1 [OLEANOLIC_ACID],,> 100 µM,,Active,inactive,26.3 µM,25 µM,,
C=C(C)[C@@H]1CC[C@]2(C(=O)O)CC[C@]3(C)[C@H](CC[C@@H]4[C@@]5(C)CC[C@H](O)C(C)(C)[C@@H]5CC[C@]43C)[C@@H]12 [BETULINIC ACID],,6.65 µM,,,,,,Active,inactive
CC[C@H](/C=C/[C@@H](C)[C@H]1CC[C@H]2[C@@H]3CC=C4C[C@@H](O)CC[C@]4(C)[C@H]3CC[C@]12C)C(C)C [STIGMASTEROL],,98.2 µM,inactive,,,60.3 µM,> 250 µM,,
